From ChEMBL document CHEMBL1124204, “Thiophene systems. 9. Thienopyrimidinedione derivatives as potential antihypertensive agents” (1988)

Experiments:
Rattus norvegicus [1] = test: Time to peak fall in systolic blood pressure in spontaneously hypertensive rats after oral administration of 1.25 mg/kg of the compound
Rattus norvegicus [2] = test: Evaluated for blood pressure lowering activity in spontaneously hypertensive rats (maximum change of systolic blood pressure (SBP)) at a dose of 1.25 mg/kg; format: functional, Artery
How it was run: (§1)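 Adult male SHR, conscious, restrained in a chamber at 32 °C. SBP measured indirectly by tail cuff with a pneumatic pulse transducer. After baseline, groups of 4–6 received a single oral gavage dose or vehicle (0.5% methylcellulose). SBP was read at 0.5, 1, 2, 3 and 4 h, and the maximum SBP change ± SEM was reported against the vehicle effect.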

Rattus norvegicus [3] = test: Evaluated for blood pressure lowering activity in spontaneously hypertensive rats (maximum change of systolic blood pressure (SBP)) at a dose of 10 mg/kg; format: functional, Artery
How it was run: as §1

Rattus norvegicus [4] = test: Time to peak fall in systolic blood pressure in spontaneously hypertensive rats after oral administration of 10 mg/kg of the compound
Rattus norvegicus [5] = test: Evaluated for blood pressure lowering activity in spontaneously hypertensive rats (maximum change of systolic blood pressure (SBP)) at a dose of 2.5 mg/kg; format: functional, Artery
How it was run: as §1

Rattus norvegicus [6] = test: Time to reach peak blood pressure lowering effect in spontaneously hypertensive rats after oral administration of 2.5 mg/kg of the compound
Rattus norvegicus [7] = test: Intravenous dose required to produce a 50% inhibition of the phenylephrine pressor response in the spontaneously hypertensive rats; format: functional
How it was run: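 Adult male SHR, anesthetized and bilaterally vagotomized. A carotid artery was cannulated for mean arterial pressure and a jugular vein for iv dosing. Phenylephrine pressor responses were measured before and after antagonist. The iv dose (μg/kg) giving 50% inhibition of the pressor response (ED50) was reported with fiducial limits.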

Canis familiaris = test: Intravenous dose required to produce a 20-fold rightward shift in the phenylephrine dose-response curve in the dog; format: functional, Canis lupus familiaris
How it was run: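 Mongrel dogs, anesthetized and bilaterally vagotomized. Mean arterial pressure was recorded via carotid cannula, and drug was given iv through the jugular vein. Phenylephrine dose–response curves were run before and after antagonist. The iv dose (μg/kg) producing a 20-fold rightward shift (DR20) was calculated; n = animals tested.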

Rattus norvegicus [8] = organism: Rattus norvegicus; test: Peroral dose required to produce a 50 mmHg drop in systolic blood pressure (SBP) in the spontaneously hypertensive rats; format: functional; details: Artery, po
How it was run: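 Adult male SHR, conscious, tail-cuff indirect SBP at 32 °C. Groups of 4–6 were given single oral gavage doses of 0.5–20 mg/kg in 0.5% methylcellulose, with SBP followed over 4 h. The dose giving a 50 mmHg SBP fall (ED50SBP, mg/kg po) was calculated by regression analysis with 95% fiducial limits; n = animals tested.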

Rattus norvegicus [9] = test: Evaluated for blood pressure lowering activity in the conscious spontaneously hypertensive rats (SHR) (time to peak (h)) at a dose of 2.5 mg/kg; format: functional
How it was run: (§2)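 Conscious adult male SHR in restrainers at 32 °C, with tail-cuff and pulse-transducer SBP recording. Groups of 4–6 got a single gavage dose in 0.5% methylcellulose or vehicle alone. SBP was sampled at 0.5, 1, 2, 3 and 4 h post-dose, and the time (h) at which the peak SBP change occurred was recorded.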

Rattus norvegicus [10] = test: Evaluated for blood pressure lowering activity in spontaneously hypertensive rats (maximum change of systolic blood pressure (SBP)) at a dose of 5 mg/kg; format: functional, Artery
How it was run: as §1

Rattus norvegicus [11] = test: Evaluated for blood pressure lowering activity in the conscious spontaneously hypertensive rats (SHR) (time to peak (h)) at a dose of 5 mg/kg; format: functional
How it was run: as §2

Rattus norvegicus [12] = test: Evaluated for blood pressure lowering activity in the conscious spontaneously hypertensive rats (SHR) (time to peak (h)) at a dose of 10 mg/kg; format: functional
How it was run: as §2

Rattus norvegicus [13] = test: Evaluated for blood pressure lowering activity in spontaneously hypertensive rats (maximum change of systolic blood pressure (SBP)) at a dose of 20 mg/kg; format: functional, Artery
How it was run: as §1

Rattus norvegicus [14] = test: Time to reach peak blood pressure lowering effect in spontaneously hypertensive rats after oral administration of 20 mg/kg of the compound

COc1ccccc1N1CCN(CCn2c(=O)[nH]c3csc(C)c3c2=O)CC1.Cl
Time (Rattus norvegicus [1]): 1 h | Delta SBP (Rattus norvegicus [2]): -66 mmHg

COc1ccccc1N1CCN(CCn2c(=O)[nH]c3scc(C)c3c2=O)CC1.Cl.O
Delta SBP (Rattus norvegicus [3]): -56 mmHg | Time (Rattus norvegicus [4]): 0.5 h

CCOc1ccccc1N1CCN(CCn2c(=O)[nH]c3cscc3c2=O)CC1.Cl
Delta SBP (Rattus norvegicus [5]): -79 mmHg | Time (Rattus norvegicus [6]): 2 h

Cl.O=c1[nH]c2cscc2c(=O)n1CCN1CCN(c2ccc(F)cc2)CC1
Delta SBP (Rattus norvegicus [3]): -68 mmHg | Time (Rattus norvegicus [4]): 0.5 h

Cl.O=c1[nH]c2cscc2c(=O)n1CCN1CCN(c2ccccc2)CC1
Delta SBP (Rattus norvegicus [3]): -76 mmHg | Time (Rattus norvegicus [4]): 0.5 h

COc1ccccc1N1CCN(CCn2c(=O)[nH]c3sccc3c2=O)CC1
ED50 (Rattus norvegicus [7]): 0.0154 mg/kg | Time (Rattus norvegicus [1]): 0.5 h | DR20 (Canis familiaris): 20 µg/kg | ED50 (Rattus norvegicus [8]): 1 mg/kg | Delta SBP (Rattus norvegicus [2]): -50 mmHg

COc1ccccc1N1CCN(CCn2c(=O)c3sccc3n(C(=O)C(C)(C)C)c2=O)CC1
Delta SBP (Rattus norvegicus [5]): -62 mmHg | Time (Rattus norvegicus [9]): 0.5 h

COc1ccccc1N1CCN(CCn2c(=O)c3cscc3n(C(=O)C(C)(C)C)c2=O)CC1
Delta SBP (Rattus norvegicus [10]): -69 mmHg | Time (Rattus norvegicus [11]): 0.5 h

COc1ccccc1N1CCN(CCCn2c(=O)[nH]c3sccc3c2=O)CC1
Time (Rattus norvegicus [12]): 0.5 h | Delta SBP (Rattus norvegicus [3]): -68 mmHg

COc1ccccc1N1CCN(CCCn2c(=O)[nH]c3ccsc3c2=O)CC1
Delta SBP (Rattus norvegicus [3]): -43 mmHg | Time (Rattus norvegicus [4]): 0.5 h

COc1ccccc1N1CCN(CCn2c(=O)c3sccc3n(C)c2=O)CC1
Time (Rattus norvegicus [1]): 0.5 h | Delta SBP (Rattus norvegicus [2]): -56 mmHg

COc1ccccc1N1CCN(CCn2c(=O)c3cscc3n(C(=O)C(C)C)c2=O)CC1
Delta SBP (Rattus norvegicus [10]): -53 mmHg | Time (Rattus norvegicus [11]): 0.5 h

C#CCn1c(=O)n(CCN2CCN(c3ccccc3OC)CC2)c(=O)c2cscc21
Time (Rattus norvegicus [12]): 1 h | Delta SBP (Rattus norvegicus [3]): -52 mmHg

COc1ccc(N2CCN(CCn3c(=O)[nH]c4sccc4c3=O)CC2)cc1
Delta SBP (Rattus norvegicus [3]): -40 mmHg | Time (Rattus norvegicus [4]): 0.5 h

O=c1[nH]c2cscc2c(=O)n1CCN1CCN(c2ccc(Cl)cc2)CC1
Delta SBP (Rattus norvegicus [3]): -56 mmHg | Time (Rattus norvegicus [4]): 0.5 h

COc1ccccc1N1CCN(CCn2c(=O)[nH]c3sc(C)c(C)c3c2=O)CC1
Delta SBP (Rattus norvegicus [13]): -50 mmHg | Time (Rattus norvegicus [14]): 1 h

Cc1ccccc1N1CCN(CCn2c(=O)[nH]c3cscc3c2=O)CC1
Time (Rattus norvegicus [1]): 0.5 h | Delta SBP (Rattus norvegicus [2]): -36 mmHg

CCOC(=O)CCCn1c(=O)n(CCN2CCN(c3ccccc3OC)CC2)c(=O)c2cscc21
Delta SBP (Rattus norvegicus [3]): -87 mmHg | Time (Rattus norvegicus [4]): 0.5 h

C=CCn1c(=O)n(CCN2CCN(c3ccccc3OC)CC2)c(=O)c2cscc21
Delta SBP (Rattus norvegicus [3]): -50 mmHg | Time (Rattus norvegicus [4]): 1 h

O=c1[nH]c2sccc2c(=O)n1CCN1CCN(c2ccccc2Cl)CC1
Delta SBP (Rattus norvegicus [3]): -43 mmHg | Time (Rattus norvegicus [4]): 2 h

CCCCCCCCn1c(=O)n(CCN2CCN(c3ccccc3OC)CC2)c(=O)c2cscc21
Time (Rattus norvegicus [12]): 2 h | Delta SBP (Rattus norvegicus [3]): -54 mmHg

CCOC(=O)CCCCn1c(=O)n(CCN2CCN(c3ccccc3OC)CC2)c(=O)c2sccc21
Delta SBP (Rattus norvegicus [5]): -30 mmHg | Time (Rattus norvegicus [6]): 0.5 h

Cc1ccccc1N1CCN(CCn2c(=O)[nH]c3ccsc3c2=O)CC1
Time (Rattus norvegicus [1]): 1 h | Delta SBP (Rattus norvegicus [2]): -33 mmHg

COc1ccc(C(=O)n2c(=O)n(CCN3CCN(c4ccccc4OC)CC3)c(=O)c3cscc32)cc1
Delta SBP (Rattus norvegicus [5]): -59 mmHg | Time (Rattus norvegicus [9]): 2 h

CCCCCC(=O)n1c(=O)n(CCN2CCN(c3ccccc3OC)CC2)c(=O)c2cscc21
Delta SBP (Rattus norvegicus [10]): -42 mmHg | Time (Rattus norvegicus [11]): 0.5 h

COc1ccccc1N1CCN(CCn2c(=O)c3cscc3n(C(=O)c3ccccc3)c2=O)CC1
Delta SBP (Rattus norvegicus [10]): -68 mmHg | Time (Rattus norvegicus [11]): 1 h

COC(=O)CCn1c(=O)n(CCN2CCN(c3ccccc3OC)CC2)c(=O)c2cscc21
Delta SBP (Rattus norvegicus [3]): -55 mmHg | Time (Rattus norvegicus [4]): 1 h

COc1ccc(N2CCN(CCn3c(=O)[nH]c4cscc4c3=O)CC2)cc1
Delta SBP (Rattus norvegicus [3]): -51 mmHg | Time (Rattus norvegicus [4]): 0.5 h

COc1ccccc1N1CCN(CCn2c(=O)c3cscc3n(C(C)=O)c2=O)CC1
Delta SBP (Rattus norvegicus [5]): -44 mmHg | Time (Rattus norvegicus [9]): 0.5 h

CCOC(=O)n1c(=O)n(CCN2CCN(c3ccccc3OC)CC2)c(=O)c2sccc21
Delta SBP (Rattus norvegicus [5]): -30 mmHg | Time (Rattus norvegicus [9]): 0.5 h

COc1ccccc1N1CCN(CCn2c(=O)c3sccc3n(C(C)=O)c2=O)CC1
Delta SBP (Rattus norvegicus [10]): -58 mmHg | Time (Rattus norvegicus [11]): 0.5 h

O=c1[nH]c2sccc2c(=O)n1CCN1CCN(c2ccccc2)CC1
Delta SBP (Rattus norvegicus [3]): -45 mmHg | Time (Rattus norvegicus [4]): 1 h

COc1ccccc1N1CCN(CCn2c(=O)[nH]c3c(Cl)scc3c2=O)CC1
Delta SBP (Rattus norvegicus [5]): -75 mmHg | Time (Rattus norvegicus [6]): 0.5 h

COc1ccccc1N1CCN(CCn2c(=O)c3cscc3n(C(=O)c3ccc(Cl)cc3)c2=O)CC1
Delta SBP (Rattus norvegicus [10]): -14 mmHg | Time (Rattus norvegicus [11]): 1 h

COc1ccccc1N1CCN(CCn2c(=O)c3ccsc3n(C)c2=O)CC1
Time (Rattus norvegicus [1]): 0.5 h | Delta SBP (Rattus norvegicus [2]): -28 mmHg

COc1ccccc1N1CCN(CCn2c(=O)[nH]c3ccsc3c2=O)CC1
ED50 (Rattus norvegicus [7]): 0.0021 mg/kg | Time (Rattus norvegicus [1]): 0.5 h | DR20 (Canis familiaris): 4 µg/kg | ED50 (Rattus norvegicus [8]): 0.19 mg/kg | Delta SBP (Rattus norvegicus [2]): -74 mmHg

COc1ccc(N2CCN(CCn3c(=O)[nH]c4ccsc4c3=O)CC2)cc1
Delta SBP (Rattus norvegicus [3]): -68 mmHg | Time (Rattus norvegicus [4]): 1 h

COc1cccc(N2CCN(CCn3c(=O)[nH]c4ccsc4c3=O)CC2)c1
Delta SBP (Rattus norvegicus [5]): -28 mmHg | Time (Rattus norvegicus [6]): 1 h

O=c1[nH]c2cscc2c(=O)n1CCN1CCN(c2cccc(Cl)c2)CC1
Time (Rattus norvegicus [12]): 2 h | Delta SBP (Rattus norvegicus [3]): -20 mmHg

COc1ccccc1N1CCN(CCCn2c(=O)[nH]c3cscc3c2=O)CC1
Delta SBP (Rattus norvegicus [3]): -38 mmHg | Time (Rattus norvegicus [4]): 1 h

O=c1[nH]c2cscc2c(=O)n1CCN1CCN(c2ccccc2Cl)CC1
Time (Rattus norvegicus [1]): 0.5 h | Delta SBP (Rattus norvegicus [2]): -51 mmHg

O=c1[nH]c2ccsc2c(=O)n1CCN1CCN(c2ccccc2Cl)CC1
Time (Rattus norvegicus [1]): 0.5 h | Delta SBP (Rattus norvegicus [2]): -30 mmHg

COc1ccccc1N1CCN(CCn2c(=O)c3cscc3n(C)c2=O)CC1
Time (Rattus norvegicus [1]): 0.5 h | Delta SBP (Rattus norvegicus [2]): -67 mmHg

O=c1[nH]c2ccsc2c(=O)n1CCN1CCN(c2ccccc2)CC1
Delta SBP (Rattus norvegicus [3]): -48 mmHg | Time (Rattus norvegicus [4]): 0.5 h

COc1ccccc1N1CCN(CCn2c(=O)[nH]c3sc(Cl)cc3c2=O)CC1
Time (Rattus norvegicus [1]): 0.5 h | Delta SBP (Rattus norvegicus [2]): -25 mmHg

CCCCn1c(=O)n(CCN2CCN(c3ccccc3OC)CC2)c(=O)c2sccc21
Time (Rattus norvegicus [1]): 0.5 h | Delta SBP (Rattus norvegicus [2]): -28 mmHg

Cc1ccccc1N1CCN(CCn2c(=O)[nH]c3sccc3c2=O)CC1
Delta SBP (Rattus norvegicus [3]): -70 mmHg | Time (Rattus norvegicus [4]): 0.5 h
